From ChEMBL document CHEMBL1212799 (2010)
≈ marks a conversion by molar mass, not a printed value.

Experiments:
Klebsiella pneumoniae [1] = assay: fT>MIC in Klebsiella pneumoniae isolate 353 at 2 gram for every 8 hrs administered as 3 hrs infusion measured over 16-24 hrs in in vitro pharmcodynamic model; format: functional, isoalte 353
Method in brief: (§1)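 Samples assayed by HPLC (linear 0.25–40 µg/ml). Time free drug stayed above the modal triplicate broth-microdilution MIC (CLSI) calculated for each 8-h interval.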

Klebsiella pneumoniae [2] = assay: fT>MIC in Klebsiella pneumoniae isolate 328A at 2 gram for every 8 hrs administered as 3 hrs infusion measured over 16-24 hrs in in vitro pharmcodynamic model; format: functional; method in brief: as §1
Klebsiella pneumoniae [3] = assay: fT>MIC in Klebsiella pneumoniae isolate 357 at 2 gram for every 8 hrs administered as 3 hrs infusion measured over 0-8 hrs in in vitro pharmcodynamic model; format: functional; method in brief: as §1
Pseudomonas aeruginosa [4] = assay: Antibacterial activity against Pseudomonas aeruginosa isolate 1030 assessed as reduction of bacterial count at 8 ug/ml within 6 hrs in vitro pharmacodynamic model; format: functional
Klebsiella pneumoniae [5] = assay: fT>MIC in Klebsiella pneumoniae isolate 357 at 2 gram for every 8 hrs administered as 3 hrs infusion over 24 hrs in in vitro pharmcodynamic model; format: functional; method in brief: as §1
Klebsiella pneumoniae [6] = assay: fT>MIC in Klebsiella pneumoniae isolate 354 at 2 gram for every 8 hrs administered as 3 hrs infusion measured over 0-8 hrs in in vitro pharmcodynamic model; format: functional; method in brief: as §1
Klebsiella pneumoniae [7] = assay: Antibacterial activity against Klebsiella pneumoniae isolate 351 assessed as reduction of bacterial count at 8 ug/ml within 6 hrs in vitro pharmacodynamic model; format: functional
Klebsiella pneumoniae [8] = assay: fT>MIC in Klebsiella pneumoniae isolate 377 at 2 gram for every 8 hrs administered as 3 hrs infusion measured over 0-8 hrs in in vitro pharmcodynamic model; format: functional
Pseudomonas aeruginosa [9] = assay: fT>MIC in Pseudomonas aeruginosa isolate 1038 at 2 gram for every 8 hrs administered as 3 hrs infusion measured over 16-24 hrs in in vitro pharmcodynamic model; format: functional
Klebsiella pneumoniae [10] = assay: fT>MIC in Klebsiella pneumoniae isolate 360 at 2 gram for every 8 hrs administered as 3 hrs infusion measured over 8-16 hrs in in vitro pharmcodynamic model; format: functional; method in brief: as §1
Klebsiella pneumoniae [11] = assay: fT>MIC in Klebsiella pneumoniae isolate 360 at 2 gram for every 8 hrs administered as 3 hrs infusion measured over 0-8 hrs in in vitro pharmcodynamic model; format: functional; method in brief: as §1
Klebsiella pneumoniae [12] = assay: fT>MIC in Klebsiella pneumoniae isolate 361 at 2 gram for every 8 hrs administered as 3 hrs infusion measured over 0-8 hrs in in vitro pharmcodynamic model; format: functional; method in brief: as §1
Pseudomonas aeruginosa [13] = assay: Antibacterial activity against Pseudomonas aeruginosa isolate 988 assessed as reduction of bacterial count at 16 ug/ml within 6 hrs in vitro pharmacodynamic model; format: functional
Klebsiella pneumoniae [14] = assay: Antibacterial activity against Klebsiella pneumoniae isolate 368 assessed as reduction of bacterial count at 32 ug/ml within 6 hrs in vitro pharmacodynamic model; format: functional
Klebsiella pneumoniae [15] = assay: Antibacterial activity against Klebsiella pneumoniae isolate 361 in vitro pharmacodynamic model; format: functional
Method in brief: (§2)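 Inoculum 10^6 CFU/ml; dosing began 0.5 h after inoculation. Two treated models plus one untreated control per isolate; blood-agar counts; change in log10 CFU/ml over 24 h (detection limit 10^1); drug levels checked by HPLC.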

Klebsiella pneumoniae [16] = assay: fT>MIC in Klebsiella pneumoniae isolate 354 at 2 gram for every 8 hrs administered as 3 hrs infusion over 24 hrs in in vitro pharmcodynamic model; format: functional; method in brief: as §1
Klebsiella pneumoniae [17] = assay: fT>MIC in Klebsiella pneumoniae isolate 354 at 2 gram for every 8 hrs administered as 3 hrs infusion measured over 8-16 hrs in in vitro pharmcodynamic model; format: functional; method in brief: as §1
Klebsiella pneumoniae [18] = assay: fT>MIC in Klebsiella pneumoniae isolate 368 at 2 gram for every 8 hrs administered as 3 hrs infusion measured over 0-8 hrs in in vitro pharmcodynamic model; format: functional; method in brief: as §1
Klebsiella pneumoniae [19] = assay: fT>MIC in Klebsiella pneumoniae isolate 361 at 2 gram for every 8 hrs administered as 3 hrs infusion measured over 8-16 hrs in in vitro pharmcodynamic model; format: functional; method in brief: as §1
Klebsiella pneumoniae [20] = assay: fT>MIC in Klebsiella pneumoniae isolate 354 at 2 gram for every 8 hrs administered as 3 hrs infusion measured over 16-24 hrs in in vitro pharmcodynamic model; format: functional; method in brief: as §1
Klebsiella pneumoniae [21] = assay: fT>MIC in Klebsiella pneumoniae isolate 334 at 2 gram for every 8 hrs administered as 3 hrs infusion measured over 8-16 hrs in in vitro pharmcodynamic model; format: functional; method in brief: as §1
Klebsiella pneumoniae [22] = assay: Antibacterial activity against Klebsiella pneumoniae isolate 360 assessed as reduction of bacterial count at 16 ug/ml within 6 hrs in vitro pharmacodynamic model; format: functional
Klebsiella pneumoniae [23] = assay: fT>MIC in Klebsiella pneumoniae isolate 377 at 2 gram for every 8 hrs administered as 3 hrs infusion over 24 hrs in in vitro pharmcodynamic model; format: functional
Pseudomonas aeruginosa [24] = assay: fT>MIC in Pseudomonas aeruginosa isolate 1177 at 2 gram for every 8 hrs administered as 3 hrs infusion measured over 0-8 hrs in in vitro pharmcodynamic model; format: functional
Klebsiella pneumoniae [25] = assay: fT>MIC in Klebsiella pneumoniae isolate 361 at 2 gram for every 8 hrs administered as 3 hrs infusion measured over 16-24 hrs in in vitro pharmcodynamic model; format: functional; method in brief: as §1
Pseudomonas aeruginosa [26] = assay: fT>MIC in Pseudomonas aeruginosa isolate 988 at 2 gram for every 8 hrs administered as 3 hrs infusion measured over 8-16 hrs in in vitro pharmcodynamic model; format: functional
Pseudomonas aeruginosa [27] = assay: fT>MIC in Pseudomonas aeruginosa isolate 1030 at 2 gram for every 8 hrs administered as 3 hrs infusion measured over 0-8 hrs in in vitro pharmcodynamic model; format: functional
Pseudomonas aeruginosa [28] = assay: fT>MIC in Pseudomonas aeruginosa isolate 1177 at 2 gram for every 8 hrs administered as 3 hrs infusion measured over 8-16 hrs in in vitro pharmcodynamic model; format: functional
Klebsiella pneumoniae [29] = assay: Antibacterial activity against Klebsiella pneumoniae isolate 375 in vitro pharmacodynamic model; format: functional
Method in brief: (§3)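 Simulated peak 38.4 µg/ml, trough 3.04 µg/ml. CAMHB at 37°C, 10^6 CFU/ml from overnight culture, drug started at 0.5 h. Two treated models plus one growth control. Change in log10 CFU/ml over 24 h on blood agar. Detection limit 10^1 CFU/ml.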

Klebsiella pneumoniae [30] = assay: fT>MIC in Klebsiella pneumoniae isolate 375 at 2 gram for every 8 hrs administered as 3 hrs infusion over 24 hrs in in vitro pharmcodynamic model; format: functional
Klebsiella pneumoniae [31] = assay: Antibacterial activity against Klebsiella pneumoniae isolate 334 assessed as reduction of bacterial count at 32 ug/ml within 6 hrs in vitro pharmacodynamic model; format: functional
Klebsiella pneumoniae [32] = assay: fT>MIC in Klebsiella pneumoniae isolate 351 at 2 gram for every 8 hrs administered as 3 hrs infusion over 24 hrs in in vitro pharmcodynamic model; format: functional; method in brief: as §1
Klebsiella pneumoniae [33] = assay: fT>MIC in Klebsiella pneumoniae isolate 375 at 2 gram for every 8 hrs administered as 3 hrs infusion measured over 8-16 hrs in in vitro pharmcodynamic model; format: functional
Klebsiella pneumoniae [34] = assay: Antibacterial activity against Klebsiella pneumoniae isolate 354 in vitro pharmacodynamic model; format: functional; method in brief: as §2
Klebsiella pneumoniae [35] = assay: fT>MIC in Klebsiella pneumoniae isolate 334 at 2 gram for every 8 hrs administered as 3 hrs infusion measured over 0-8 hrs in in vitro pharmcodynamic model; format: functional; method in brief: as §1
Klebsiella pneumoniae [36] = assay: Antibacterial activity against Klebsiella pneumoniae isolate 368 in vitro pharmacodynamic model; format: functional; method in brief: as §3
Klebsiella pneumoniae [37] = assay: fT>MIC in Klebsiella pneumoniae isolate 353 at 2 gram for every 8 hrs administered as 3 hrs infusion over 24 hrs in in vitro pharmcodynamic model; format: functional, isoalte 353; method in brief: as §1
Pseudomonas aeruginosa [38] = assay: fT>MIC in Pseudomonas aeruginosa isolate 1030 at 2 gram for every 8 hrs administered as 3 hrs infusion measured over 8-16 hrs in in vitro pharmcodynamic model; format: functional

## C[C@@H](O)[C@H]1C(=O)N2C(C(=O)O)=C(S[C@@H]3CN[C@H](C(=O)N(C)C)C3)[C@H](C)[C@H]12 [MEROPENEM]
Klebsiella pneumoniae [1]
  fT>MIC: 0%
Klebsiella pneumoniae [2]
  fT>MIC: 78%
Klebsiella pneumoniae [3]
  fT>MIC: 12%
Pseudomonas aeruginosa [4]
  log10cfu: >=3
Klebsiella pneumoniae [5]
  fT>MIC: 47%
Klebsiella pneumoniae [6]
  fT>MIC: 68%
Klebsiella pneumoniae [7]
  log10cfu: >3
Klebsiella pneumoniae [8]
  fT>MIC: 100%
Pseudomonas aeruginosa [9]
  fT>MIC: 82%
Klebsiella pneumoniae [10]
  fT>MIC: 0%
Klebsiella pneumoniae [11]
  fT>MIC: 0%
Klebsiella pneumoniae [12]
  fT>MIC: 0%
Pseudomonas aeruginosa [13]
  log10cfu: >=3
Klebsiella pneumoniae [14]
  log10cfu: >3
Klebsiella pneumoniae [15]
  MIC: 64 µg/mL (≈ 167 µM)
Klebsiella pneumoniae [16]
  fT>MIC: 69%
Klebsiella pneumoniae [17]
  fT>MIC: 56%
Klebsiella pneumoniae [18]
  fT>MIC: 0%
Klebsiella pneumoniae [19]
  fT>MIC: 0%
Klebsiella pneumoniae [20]
  fT>MIC: 3%
Klebsiella pneumoniae [21]
  fT>MIC: 0%
Klebsiella pneumoniae [22]
  log10cfu: >3
Klebsiella pneumoniae [23]
  fT>MIC: 100%
Pseudomonas aeruginosa [24]
  fT>MIC: 75%
Klebsiella pneumoniae [25]
  fT>MIC: 0%
Pseudomonas aeruginosa [26]
  fT>MIC: 50%
Pseudomonas aeruginosa [27]
  fT>MIC: 75%
Pseudomonas aeruginosa [28]
  fT>MIC: 78%
Klebsiella pneumoniae [29]
  MIC: 32 µg/mL (≈ 83.4 µM)
Klebsiella pneumoniae [30]
  fT>MIC: 16%
Klebsiella pneumoniae [31]
  log10cfu: >3
Klebsiella pneumoniae [32]
  fT>MIC: 69%
Klebsiella pneumoniae [33]
  fT>MIC: 0%
Klebsiella pneumoniae [34]
  MIC: 8 µg/mL (≈ 20.9 µM)
Klebsiella pneumoniae [35]
  fT>MIC: 0%
Klebsiella pneumoniae [36]
  MIC: 32 µg/mL (≈ 83.4 µM)
Klebsiella pneumoniae [37]
  fT>MIC: 47%
Pseudomonas aeruginosa [38]
  fT>MIC: 78%
